Reference: paper PMC7253076 (Cell chemical biology, 2019)

What was measured:
[1] = tested on: human stem-cell-derived motor neurons carrying the ALS-causing SOD1^A4V mutation; assay: Motor neuron CPA survival assay, SOD1^A4V ALS motor neurons; details: for maximum efficacy compared with compound 1 / neuroprotection in CPA survival assay / concentrations that completely blocked the effects of CPA treatment: CPA-treated SOD1^A4V motor neurons; for EC50: Homo sapiens, Neuron, 72 h, read-out: EC50 in motor neuron survival assay
JNK pathway = assay: Western blots of JNK pathway in CPA-treated motor neurons; type: cell-based, mouse; details: western blot, Fig. S2
Method in brief: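 Day-6 embryoid bodies from mouse ES cells (HB9::GFP reporter, human SOD1 transgene; RA 1 μM + SAG 0.5 μM) were given CPA 10 μM plus test compound 0.5 μM for 4 h, then lysed in HEPES/Triton/SDS buffer. Immunoblots used phospho-JNK (Thr183/Tyr185), phospho-c-Jun (Ser63), phospho-MKK4 (Ser257), total proteins and cleaved caspase 3 at 1:1000, with GAPDH at 1:3000. Signals normalised to GAPDH, phospho to total, and expressed as % of CPA; n = 2 differentiations; unpaired two-tailed t-tests.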

[2] = tested on: mouse stem cell-derived motor neurons; details: CPA-treated; ref Thams et al., 2019; cited from earlier work
[3] = tested on: motor neurons differentiated from human induced pluripotent stem cells derived from a healthy patient; assay: Motor neuron CPA survival assay, healthy-patient iPSC-derived motor neurons; type: cell-based; details: for rescue of CPA toxicity / neuroprotection: CPA-treated healthy human motor neurons, 72 h; for concentrations toxic to motor neurons in the absence of CPA: without CPA

## CN1CCN(Cc2ccc(-c3cnc4[nH]cc(-c5cccc6[nH]ncc56)c4c3)cc2)CC1 [7aa, 4-(5-(4-((4-Methylpiperazin-1-yl)methyl)phenyl)-1H-pyrrolo[2,3-b]pyridin-3-yl)-1H-indazole]
[1]
  maximum efficacy compared with compound 1: greater maximum efficacy than compound 1
  EC50: < 220 nM

## CN1CCN(Cc2ccc(-c3cnc4[nH]cc(-c5ccccc5)c4c3)cc2)CC1 [7ac, 5-(4-((4-Methylpiperazin-1-yl)methyl)phenyl)-3-phenyl-1H-pyrrolo[2,3-b]pyridine]
[1]
  maximum efficacy compared with compound 1: greater maximum efficacy than compound 1

## CNC(=O)Nc1cccc(-c2c[nH]c3ncc(-c4ccc(CN5CCN(C)CC5)cc4)cc23)c1 [7ak, 1-Methyl-3-(3-(5-(4-((4-methylpiperazin-1-yl)methyl)phenyl)-1H-pyrrolo[2,3-b]pyridin-3-yl)phenyl)urea]
[1]
  maximum efficacy compared with compound 1: greater maximum efficacy than compound 1

## COC(=O)Nc1cccc(-c2c[nH]c3ncc(-c4ccc(CN5CCN(C)CC5)cc4)cc23)c1 [7al, Methyl (3-(5-(4-((4-methylpiperazin-1-yl)methyl)phenyl)-1H-pyrrolo[2,3-b]pyridin-3-yl)phenyl)carbamate]
[1]
  maximum efficacy compared with compound 1: greater maximum efficacy than compound 1

## CNC(=O)Nc1ccc(-c2c[nH]c3ncc(-c4ccc(CN5CCN(C)CC5)cc4)cc23)cc1 [7am, 1-Methyl-3-(4-(5-(4-((4-methylpiperazin-1-yl)methyl)phenyl)-1H-pyrrolo[2,3-b]pyridin-3-yl)phenyl)urea]
[1]
  maximum efficacy compared with compound 1: greater maximum efficacy than compound 1

## CN1CCN(Cc2ccc(-c3cnc4[nH]cc(-c5cccc(NC(=O)NCc6ccco6)c5)c4c3)cc2)CC1 [7ay, 1-(Furan-2-ylmethyl)-3-(3-(5-(4-((4-methylpiperazin-1-yl)methyl)phenyl)-1H-pyrrolo[2,3-b]pyridin-3-yl)phenyl)urea]
[1]
  neuroprotection in CPA survival assay: completely ineffective

## CN1CCN(Cc2ccc(-c3cnc4[nH]cc(-c5cccc6c5oc5ccccc56)c4c3)cc2)CC1 [7c, 3-(Dibenzo[b,d]furan-4-yl)-5-(4-((4-methylpiperazin-1-yl)methyl)phenyl)-1H-pyrrolo[2,3-b]pyridine]
[1]
  neuroprotection in CPA survival assay: completely ineffective

## CN1CCN(Cc2ccc(-c3cnc4[nH]cc(-c5ccc(N)cc5)c4c3)cc2)CC1 [7e, 4-(5-(4-((4-Methylpiperazin-1-yl)methyl)phenyl)-1H-pyrrolo[2,3-b]pyridin-3-yl)aniline]
[1]
  maximum efficacy compared with compound 1: greater maximum efficacy than compound 1

## CN1CCN(Cc2ccc(-c3cnc4[nH]cc(-c5cccc(N)c5)c4c3)cc2)CC1 [7h, 3-(5-(4-((4-Methylpiperazin-1-yl)methyl)phenyl)-1H-pyrrolo[2,3-b]pyridin-3-yl)aniline]
[1]
  maximum efficacy compared with compound 1: greater maximum efficacy than compound 1
  EC50: < 220 nM

## Cc1cc(-c2c[nH]c3ncc(-c4ccc(CN5CCN(C)CC5)cc4)cc23)cnc1N [7l, 3-Methyl-5-(5-(4-((4-methylpiperazin-1-yl)methyl)phenyl)-1H-pyrrolo[2,3-b]pyridin-3-yl)pyridin-2-amine]
[1]
  maximum efficacy compared with compound 1: greater maximum efficacy than compound 1
  EC50: < 220 nM

## CN1CCN(Cc2ccc(-c3cnc4[nH]cc(-c5ccc(N)nc5)c4c3)cc2)CC1 [7m, 5-(5-(4-((4-Methylpiperazin-1-yl)methyl)phenyl)-1H-pyrrolo[2,3-b]pyridin-3-yl)pyridin-2-amine]
[1]
  EC50: < 220 nM

## CN1CCN(Cc2ccc(-c3cnc4[nH]cc(-c5cccc([N+](=O)[O-])c5)c4c3)cc2)CC1 [7p, 5-(4-((4-Methylpiperazin-1-yl)methyl)phenyl)-3-(3-nitrophenyl)-1H-pyrrolo[2,3-b]pyridine]
[1]
  maximum efficacy compared with compound 1: greater maximum efficacy than compound 1

## CN1CCN(Cc2ccc(-c3cnc4[nH]cc(-c5ccc6[nH]ncc6c5)c4c3)cc2)CC1 [7v, 5-(5-(4-((4-Methylpiperazin-1-yl)methyl)phenyl)-1H-pyrrolo[2,3-b]pyridin-3-yl)-1H-indazole]
[1]
  maximum efficacy compared with compound 1: greater maximum efficacy than compound 1
  EC50: < 220 nM

## CN1CCN(Cc2ccc(-c3cnc4[nH]cc(-c5cccc(F)c5)c4c3)cc2)CC1 [7y, 3-(3-Fluorophenyl)-5-(4-((4-methylpiperazin-1-yl)methyl)phenyl)-1H-pyrrolo[2,3-b]pyridine]
[1]
  maximum efficacy compared with compound 1: greater maximum efficacy than compound 1

## CN1CC2CCC(C1)N2Cc1ccc(-c2cnc3[nH]cc(-c4cccc(Cl)c4)c3c2)cc1 [12f, 3-(3-Chlorophenyl)-5-(4-((3-methyl-3,8-diazabicyclo[3.2.1]octan-8-yl)methyl)phenyl)-1H-pyrrolo[2,3-b]pyridine]
[1]
  EC50: 110 nM
[1]; motor neuron survival assay
  concentrations at which compound was toxic: above 0.3 μM

## OCCN1CCN(Cc2ccc(-c3cnc4[nH]cc(-c5cccc(F)c5)c4c3)cc2)CC1 [12h, 2-(4-(4-(3-(3-Fluorophenyl)-1H-pyrrolo[2,3-b]pyridin-5-yl)benzyl)piperazin-1-yl)ethan-1-ol]
JNK pathway
  inhibition of JNK pathway components: effectively inhibit the same JNK pathway components as compound 1
[1]
  concentrations that completely blocked the effects of CPA treatment: < 0.3 µM

## O[C@@H]1CCN(Cc2ccc(-c3cnc4[nH]cc(-c5cccc(F)c5)c4c3)cc2)C1 [12i, (R)-1-(4-(3-(3-Fluorophenyl)-1H-pyrrolo[2,3-b]pyridin-5-yl)benzyl)pyrrolidin-3-ol]
JNK pathway
  inhibition of JNK pathway components: effectively inhibit the same JNK pathway components as compound 1
[1]
  concentrations that completely blocked the effects of CPA treatment: < 0.3 µM

## O[C@@H]1CCN(Cc2ccc(-c3cnc4[nH]cc(-c5cccc(Cl)c5)c4c3)cc2)C1 [12l, (R)-1-(4-(3-(3-Chlorophenyl)-1H-pyrrolo[2,3-b]pyridin-5-yl)benzyl)pyrrolidin-3-ol]
JNK pathway
  inhibition of JNK pathway components: effectively inhibit the same JNK pathway components as compound 1
[1]
  concentrations that completely blocked the effects of CPA treatment: < 0.3 µM

## Cn1c2ccccc2c2c3c(c4c5ccccc5n(CCC#N)c4c21)CNC3=O [Gö6976]
[2]
  protection of motor neurons from ER stress: protect motor neurons from ER stress

## Cc1nc(Nc2cnn(C3CCNCC3)c2)nc2c1N(C)C(=O)c1cc3ccccc3cc1N2C [HTH 01–015]
[3]
  rescue of CPA toxicity / neuroprotection: did not rescue CPA toxicity
  concentrations toxic to motor neurons in the absence of CPA: above 2 μM

## COC(=O)[C@@]1(O)C[C@H]2O[C@]1(C)n1c3ccccc3c3c4c(c5c6ccccc6n2c5c31)C(=O)NC4 [K252a]
[2]
  protection of motor neurons from ER stress: protect motor neurons from ER stress

## Nc1ccc(-c2cnc(N)c(-c3ccc(Cl)cc3)c2)cn1 [PF-6260933]
[3]
  rescue of CPA toxicity / neuroprotection: neuroprotective

## CCC(=O)Nc1cccc(Oc2nc(Nc3ccc(N4CCN(C)CC4)cc3OC)ncc2Cl)c1 [WZ4003]
[3]
  rescue of CPA toxicity / neuroprotection: did not rescue CPA toxicity
  concentrations toxic to motor neurons in the absence of CPA: above 2 μM

## O=C1Cc2c([nH]c3ccc([N+](=O)[O-])cc23)-c2ccccc2N1 [alsterpaullone]
[3]
  rescue of CPA toxicity / neuroprotection: more potent than kenpaullone

## O=C1Cc2c([nH]c3ccc(Br)cc23)-c2ccccc2N1 [kenpaullone]
[2]
  protection of motor neurons from ER stress: protect motor neurons from ER stress
